What all share (assay type): functional
Common to all, as to conditions: for CC50: read-out: LC50 (the source's name)

Assay [1] has as its system HT-29. The assay is described as follows: Cytotoxicity against human HT-29 cells. The gist of the method: (§1)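 Cell-growth inhibition was tested in human tumor lines: A-549 lung carcinoma, HT-29 colorectal carcinoma, MDA-MB-231 breast adenocarcinoma and PSN-1 pancreatic adenocarcinoma. GI50 is the concentration giving 50% inhibition of cell growth, calculated by a literature procedure. TGI and LC50 endpoints were also reported.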

Assay [2] deals with MDA-MB-231. The assay can be described thus: Cytotoxicity against human MDA-MB-231 cells. In a few lines: as §1
Assay [3] relates to A549. The assay is described as follows: Cytotoxicity against human A549 cells. In a few lines: as §1
Assay [4] deals with PSN1. The assay is described as follows: Cytotoxicity against human PSN1 cells. In a few lines:
as §1

Bounds are passed on as bounds.

Turning to `C=C(C[C@@H](C)C[C@@H]1CC(=O)C=C(/C=C/CC[C@H](C)C(=O)O)O1)C[C@H](O)c1coc(/C=C(/C)[C@@H](C)OC)n1`, the GI50 in assay [1] turned out to be 1 µM; in assay [2] it was 4.1 µM; in assay [3], 1.4 µM; in assay [4] it was 1.1 µM. Moreover, the TGI was 3.7 µM in assay [1], > 19 µM in assay [2], > 19 µM in assay [3] and > 19 µM in assay [4]. Further, the CC50 in assay [1], in assay [2], in assay [3] and in assay [4] was > 19 µM each time.

In the case of `C=C1CC(C)CC2CC(=O)C=C(C[C@H](O)CC[C@H](C)C(=O)OC(c3coc(/C=C(/C)C(C)OC)n3)C1)O2` (some centres undefined), the concentration for 50% growth inhibition (GI50) in assay [1] is 18 µM; in assay [2] it was > 19 µM; in assay [3], 9.9 µM; in assay [4], 8.7 µM. The TGI in assay [1], in assay [2], in assay [3] and in assay [4] was > 19 µM in each case. The CC50 in assay [1], in assay [2], in assay [3] and in assay [4] was > 19 µM each time.

The values are drawn from ChEMBL document CHEMBL5143609, “Enigmazole C: A Cytotoxic Macrocyclic Lactone and Its Ring-Opened Derivatives from a New Species of Homophymia Sponge” (2022).
